# Compound activity from PubChem.
# p97 inhibitor: human p97 ATPase inhibition. inhibition, % at 8 µM. P55072. hit rate 0.42% among 220,000. recombinant p97 ATPase, Kinase-Glo ATP luminescence, 3 h; in the data active = inhibition above about 15%;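 also: 0% = DMSO vehicle and 100% = wells lacking enzyme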
# Runt-SMMHC FRET: inhibitors of human RUNX1 Runt domain binding to CBFb-SMMHC. Q01196+Q13951. Cerulean-Runt/Venus-CBFb-SMMHC FRET ratio 530/480, 1 h. inhibition, % at 20 µM. hit rate 0.74% among 220,000. AID 1434;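 active = mean inhibition across duplicate retests at 20 µM reaching about 50%, limit read from the data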;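 also: 0% = DMSO wells and 100% = wells with excess untagged CBFb-SMMHC; inhibitors lower the FRET ratio by blocking Runt binding to CBFb-SMMHC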
# RanGTP-Imp inh: inhibitors of RanGTP-importin-beta interaction, primary screen, biochemical, FRET, CFP-Ran, YFP-importin-beta, homogeneous. hit rate 1.1% among 300,000. inhibition, % (concentration not given with the values). cell-free CFP-Ran/YFP-importin-beta FRET ratio;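 active = more than half of the replicate wells show a fall in the fluorescence ratio signal beyond about 16%, limit read from the data, passing the limit was not always enough; inconclusive = exactly half of the replicate wells pass the set limit; inactive = fewer than half of replicates pass the limit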;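 also: 0% = DMSO wells and 100% = Ran loaded with GDP instead of GTP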
# Runt-CBFb FRET: blocks binding of human RUNX1 Runt domain to CBFb | AID 1496 | hit rate 0.46% among 220,000 | Q01196+Q13951 | inhibition, % at 20 µM | Cerulean-Runt/Venus-CBFb FRET ratio 530/480, 1 h;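 active = inhibition over about 50% at 20 µM in the single-dose screen, limit read from the data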;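 also: 0% = DMSO wells and 100% = excess unlabeled CBFb competitor control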
#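 Assay system: Cerulean-Runt domain fusion protein, energy donor; Signal: fluorescence energy transfer, 422 nm excitation, 530/480 nm emission; Timing: 1 h compound exposure, room temperature; Control set: unlabeled CBFb; Medium: Tris buffer pH 7.5 with salts and BSA; Compound: single test concentration of 20 µM, 1% DMSO final; Probe or stimulus: Venus-CBFb 100 nM.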
# Tb hexokinase: blocks Trypanosoma brucei hexokinase 1 activity; AID 1430; hit rate 0.11% among 220,000; recombinant TbHK1, G6PDH-coupled NADH A340; inhibition, % at 10 µM;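 active = inhibition of 50% or more in the single-dose primary screen; inactive = inhibition below 50%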
# Hck-Nef inh: blocks Nef-activated human Hck kinase; Recombinant Hck-YEEI plus Nef, Z-Lyte FRET kinase assay; inhibition, % at 20 µM; hit rate 0.68% among 220,000;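 active = Hck-Nef kinase inhibition above about 50%, limit read from the data; inactive = inhibition below that limit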;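 also: 0% = DMSO with Hck plus Nef and 100% = Hck alone without Nef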
# Target sequence (P08631 whole entry, looked up): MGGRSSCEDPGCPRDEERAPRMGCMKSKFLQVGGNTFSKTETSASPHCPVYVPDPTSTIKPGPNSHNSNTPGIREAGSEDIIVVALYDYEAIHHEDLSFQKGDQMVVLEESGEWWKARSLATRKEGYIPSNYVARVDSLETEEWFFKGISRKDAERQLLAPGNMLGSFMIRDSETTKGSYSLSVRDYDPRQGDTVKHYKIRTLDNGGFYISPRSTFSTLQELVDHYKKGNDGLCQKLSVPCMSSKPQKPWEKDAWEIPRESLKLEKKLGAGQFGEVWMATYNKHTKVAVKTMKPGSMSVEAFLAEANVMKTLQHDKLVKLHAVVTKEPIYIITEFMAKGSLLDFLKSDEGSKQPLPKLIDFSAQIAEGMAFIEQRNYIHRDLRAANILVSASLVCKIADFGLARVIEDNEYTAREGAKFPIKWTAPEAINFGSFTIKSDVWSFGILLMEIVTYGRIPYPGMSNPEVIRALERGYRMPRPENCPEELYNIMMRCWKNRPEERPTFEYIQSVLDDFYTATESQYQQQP
# Numbers without * were called inactive; ? = inconclusive; nt = no result given. Shown are actives, neighbours in structure and some others; about 2.1% of the full set was active somewhere.
SMILES,p97 inhibitor,Runt-SMMHC FRET,RanGTP-Imp inh,Runt-CBFb FRET,Tb hexokinase,Hck-Nef inh
COc1cc2c(cc1NC(=O)COC(=O)C(CCSC)NC(=O)c1ccccc1Cl)oc1ccccc12 (stereo unspecified),8,-1,-4,-5,11,5
Cc1ccc2nc(NCc3ccccc3)c(C#N)cc2c1,1,83,38*,42,-2,13
CCN(CC)c1ccc2cc(C#N)c(=O)oc2c1,-3,92*,115*,82*,2,14
O=c1oc2ccc(NS(=O)(=O)c3cccc4cccnc34)cc2s1,nt,nt,-2,nt,nt,nt
CC(CNC(=O)CCC(=O)N1CCOc2ccc(Cl)cc21)c1ccccc1 (stereo unspecified),nt,nt,7,nt,nt,nt
COc1ccc(C2=C/C(=C/c3cccnc3)C(=O)O2)cc1OC,1,-60,-15,-16,-10,-2
CCOc1ccc(/C=C2\SC(=S)N(NS(=O)(=O)c3ccccc3)C2=O)cc1OC,-5,-22,-7,-8,-2,16
Cc1c(Cc2ccccc2)c(=O)oc2c(CN(C)C)c(O)c(Cl)cc12,-1,90*,71*,126*,-21,116*
Cc1ccc2[nH]c3c(=O)n(CC(=O)NCCCN4CCN(c5ccc(F)cc5)CC4)ncc3c2c1,nt,nt,2,nt,nt,nt
COc1ccc(CCNC2=C(Cl)C(=O)N(CCc3ccccc3)C2=O)cc1OC,2,55*,-1,-2,-3,1
COc1ccc(S(=O)(=O)NCc2ccc3c(c2)OCO3)cc1C,4,0,-1,1,5,-12
N#C[C@@H]1[C@@H]2C(=O)N(c3ccc4c(c3)OCCO4)C(=O)[C@@H]2C2c3ccccc3C=CN21 (stereo partly specified),5,-59,19*,-17,-11,1
CCOC(=O)c1cc2c(=O)n3ccccc3nc2n(Cc2ccco2)c1=NC(=O)c1ccc(OC)cc1,3,86*,-1,89*,-8,25
CC(C)(C)CN1CCNC(=O)C1CC(=O)NCCc1ccccc1F (stereo unspecified),2,-7,-2,-1,-4,1
COc1cc(/C=C/C(=O)N2C(=O)c3cccc(N)c3C2=O)cc(OC)c1OC,8,33,?,-26,-15,2
CSc1ccc(CN(C)C(=O)c2cc(=O)[nH]c3ccccc23)cc1,nt,nt,-1,nt,nt,nt
CCOc1ccc(N(C)C(=O)CCc2nnc3ccc(NCc4ccco4)nn23)cc1,nt,nt,7,nt,nt,nt
CC(C)n1c(=S)[nH]c2scc(-c3cccs3)c2c1=O,-1,-12,?,8,24,98*
COc1ccc(C2=C(O)C(C)N(c3ccccc3)C2=N)cc1OC (stereo unspecified),4,-5,2,-1,3,5
O=C1N[C@@H](Cc2ccccc2)C(=O)N2CCC[C@@H]12,nt,nt,-2,nt,nt,nt
CCCC(=O)NC(Nc1ccccc1F)C(Cl)(Cl)Cl (stereo unspecified),-8,-4,0,67*,8,-2
CC(C)COC(=O)/C(C#N)=C/c1c[nH]c2ccccc12,0,51*,2,24,1,2
O=C(CN1CC[n+]2c(-c3cccs3)csc21)c1ccc(Br)cc1,4,1,2,3,-17,4
CS(=O)(=O)N(CC(=O)N1CCOCC1)c1ccccc1,nt,nt,2,nt,nt,nt
CC(=Nc1cccc(C)c1)c1sc2ccccc2c1O,0,68*,26*,33,-8,-2
Cc1[nH]c2ccccc2c1C(=O)C(=O)N1CCN(C(=O)c2ccco2)CC1,3,4,2,2,-14,13
CCOC(=O)C1=CN(Cc2ccc(OC)cc2)C=C(C(=O)OCC)C1c1cccs1,0,26,3,9,-2,58*
CC1=CC(c2ccc(Cl)cc2)n2nc(NC(=O)CCC(=O)O)nc2N1 (stereo unspecified),4,54*,1,29,-17,21
COc1cccc(/C(O)=C/c2nc3ccc(C(=O)NCCc4cccc(C)c4)cc3[nH]c2=O)c1,-8,-54,43*,-4,-8,0
